# Data as given in the M2OR odorant receptor database.
# Numbering of substitutions follows the chain as printed.
# Test system: T1, OR2W1
# T1 sequence (whole entry): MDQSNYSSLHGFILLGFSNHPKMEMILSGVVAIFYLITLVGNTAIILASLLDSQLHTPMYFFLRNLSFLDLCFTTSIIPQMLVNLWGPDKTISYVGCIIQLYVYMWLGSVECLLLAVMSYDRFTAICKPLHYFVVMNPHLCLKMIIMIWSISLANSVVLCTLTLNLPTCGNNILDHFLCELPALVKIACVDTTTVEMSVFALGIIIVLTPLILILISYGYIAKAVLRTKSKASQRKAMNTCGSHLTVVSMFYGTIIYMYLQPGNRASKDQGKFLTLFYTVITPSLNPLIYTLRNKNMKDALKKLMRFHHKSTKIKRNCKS
# Conditions: stereoisomer not certain
# Method in brief: (§1)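 Each entry records the cell line, G-protein, co-transfected protein and tags used. Methods varied with the source, often transient luciferase assays in mammalian cell lines. A receptor–molecule pair is called responsive (active) if the original authors judged its signal statistically different from baseline and non-responsive (inactive) otherwise.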
row,SMILES,odorant receptor agonist call
1,CCCCCCCC(=O)[O-].[H+],active
2,CCCCCc1ccccn1,active
3,CCCCCC(C)O (stereo not drawn),active
4,CCCCC=CC=O,active
5,CCC=CCCC=CCO,active
6,CC(C)(S)CCOC=O,active
7,CCCCCC=CCCC=O,active
8,CCOC(=O)C1CCCCC1,active
9,CCCCC(=O)OCC,active

# Test system: T2, OR2W1
# T2 sequence (whole entry): T1 sequence (whole entry) with M81V, N296D
# Conditions: stereoisomer not certain
# Method in brief: as §1
row,SMILES,odorant receptor agonist call
1,CCCCCCCC(=O)[O-].[H+],inactive
2,CCCCCc1ccccn1,active
3,CCCCCC(C)O (stereo not drawn),active
4,CCCCC=CC=O,inactive
5,CCC=CCCC=CCO,active
6,CC(C)(S)CCOC=O,active
7,CCCCCC=CCCC=O,inactive
8,CCOC(=O)C1CCCCC1,inactive
9,CCCCC(=O)OCC,active
